Among the data in ChEMBL document CHEMBL1777742, “Synthesis, cytotoxic activities and cell cycle arrest profiles of naphtho[2,1-α]pyrrolo[3,4-c]carbazole-5,7(6H,12H)-dione glycosides” (Bioorg Med Chem Lett, 2011) are IC50 and Activity values, retold here.

Format in all cases: functional, cell-based
Assay [1] relates to MDA-MB-468. The experiment in a line: Cytotoxicity against human MDA-MB-468 cells.
Assay [2] relates to PC-3. Description: Cytotoxicity against human PC3 cells.
For assay [3], the system named is MCF7. The experiment in a line: Cell cycle arrest in human MCF7 cells assessed as accumulation of cells at S phase at 10 uM after 24 hrs by FACS analysis. The method, boiled down: (§1)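 MCF-7 breast cells were exposed to each compound at 10 μM for 24 h. Cell-cycle distribution was then analysed by FACS, reading the percentage of cells in G1 and S phases.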
The test system of assay [4] is MCF7. Description: Cytotoxicity against human MCF7 cells.
Assay [5] has as its system HCT-116. Description: Cytotoxicity against human HCT116 cells.
Assay [6] relates to BXPC-3. Description: Cell cycle arrest in human BxPC3 cells assessed as accumulation of cells at S phase at 10 uM after 24 hrs by FACS analysis. An outline of the steps: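 BxPC3 cells were treated with each compound at 10 μM. The cell-cycle profile was determined by FACS as the percentage of cells in each phase, including S and G2/M.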
In assay [7] the test system is MDA-MB-231. Description: Cytotoxicity against human MDA-MB-231 cells.
Assay [8] relates to A549. Description: Cytotoxicity against human A549 cells.
In assay [9] the test system is BXPC-3. Description: Cytotoxicity against human BxPC3 cells.
For assay [10], the system named is MCF7. The experiment in a line: Cell cycle arrest in human MCF7 cells assessed as accumulation of cells at G1 phase at 10 uM after 24 hrs by FACS analysis. An outline of the steps: as §1
A general note: Flow cytometry measures light scatter and fluorescence of single cells or particles in a stream.

In assay [11] the test system is MDA-MB-435. Description: Cytotoxicity against human MDA-MB-435 cells.
Assay [12] has as its system BXPC-3. Description: Cell cycle arrest in human BxPC3 cells assessed as accumulation of cells at G2/M phase at 10 uM after 24 hrs by FACS analysis. An outline of the steps: (§2)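 Cells were treated with a single 10 μM concentration and analysed by FACS for cell-cycle distribution. The read-out was the percentage of cells in the G1, S and G2/M phases. A 24 h exposure is stated for MCF-7; no duration is given for BxPC3.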

The subject of assay [13] is MCF7. Description: Cell cycle arrest in human MCF7 cells assessed as decrease of cells at S phase at 10 uM after 24 hrs by FACS analysis. The method, boiled down: as §2

Activity calls are given as the source filed them. No cut-off for these calls is given here.

By IC50 is commonly meant the midpoint of a concentration-inhibition curve.

Turning to `O=C1NC(=O)c2c1c1c3ccccc3ccc1c1c2c2ccccc2n1[C@@H]1O[C@H](CO)[C@@H](O)[C@H](O)[C@H]1O`, the IC50 came out at 6.1 µM in assay [1]; 2.3 µM in [2]; 6.1 µM in [4]; 5.1 µM in assay [5]; 2.7 µM in assay [7]; 2.8 µM in [8]. Moreover, the values for the IC50 in [9] and in assay [11] were 5.4 µM and 3.5 µM, respectively. Further, the outcome in assay [3] and in [6] was Active. The outcome in [10] was inactive.
Turning to `C[C@@H]1O[C@@H](n2c3ccccc3c3c4c(c5c6ccccc6ccc5c32)C(=O)NC4=O)[C@H](O)[C@H](O)[C@H]1O`, the IC50 in assay [1] was determined as 5 µM; in assay [2], 2.7 µM; in [4], 4.5 µM; in assay [5] it was 3.1 µM; in [7], 4.7 µM; in assay [8], 2.8 µM. Further, the figures for the IC50 in [9] and in [11] were 7.3 µM and 3.6 µM, respectively. For the same compound, the outcome in [3] was Active. For the same compound, the outcome in assay [10] was inactive.
As to `O=C1NC(=O)c2c1c1c3ccccc3ccc1c1c2c2ccccc2n1[C@@H]1O[C@H](CO)[C@@H](O)[C@H]1O`, the IC50 in assay [1] worked out at 4.4 µM; in assay [2] it was 2.4 µM; in [4], 5.3 µM; in [5], 3.8 µM; in [7], 2.4 µM; in assay [8], 2.1 µM. For the same compound, the IC50 was 5.3 µM in [9] and 3.2 µM in assay [11]. The result in [3] and in assay [6] was Active. Besides, the result in [10] was inactive.
For the compound `O=C1NC(=O)c2c1c1c3ccccc3ccc1c1c2c2ccccc2n1[C@H]1OC[C@@H](O)[C@@H](O)[C@H]1O`, the IC50 came out at 3.4 µM in assay [1]; 2.1 µM in [2]; 4.8 µM in assay [4]; 6 µM in [5]; 3.3 µM in [7]; 2 µM in [8]. The IC50 in assay [9] was 6.6 µM; in [11], 3.3 µM. The result in assay [3] was Active. For the same compound, in assay [10], the result was inactive.
For the compound `O=C1NC(=O)c2c1c1c3ccccc3ccc1c1c2c2ccccc2n1[C@H]1C[C@H](O)[C@@H](CO)O1`, the IC50 in [1] was determined as 9.1 µM; in [2] it was 2.6 µM; in assay [4] it was 7.3 µM; in assay [5], 8.7 µM; in assay [7] it was 3.3 µM; in assay [8], 3.4 µM. Moreover, the IC50 in assay [9] amounted to 7.4 µM; in assay [11], 4.1 µM. Also, the result in assay [3] and in [6] was Active. For the same compound, in assay [10], the outcome was inactive.
Consider `O=C1NC(=O)c2c1c1c3ccccc3ccc1c1[nH]c3ccccc3c21`, for which the IC50 in assay [1] is over 10 µM; in [2], 5.9 µM; in [4], 8.3 µM; in assay [5], 5.7 µM; in assay [7], 8.1 µM; in assay [8] it was 2.6 µM. The IC50 in assay [9] worked out at 8.3 µM; in assay [11], 5.7 µM. Moreover, the result in assay [12], in assay [10] and in [13] was Active.
